In paper PMC11661184 (bioRxiv, 2024):
Where a chain is given by its changes, count along the chain named. Numbers in names are those of the source.

B1: WT hTRPA1: wild type human TRPA1 channel (protein)
chain: MKRSLRKMWRPGEKKEPQGVVYEDVPDDTEDFKESLKVVFEGSAYGLQNFNKQKKLKRCDDMDTFFLHYAAAEGQIELMEKITRDSSLEVLHEMDDYGNTPLHCAVEKNQIESVKFLLSRGANPNLRNFNMMAPLHIAVQGMNNEVMKVLLEHRTIDVNLEGENGNTAVIIACTTNNSEALQILLKKGAKPCKSNKWGCFPIHQAAFSGSKECMEIILRFGEEHGYSRQLHINFMNNGKATPLHLAVQNGDLEMIKMCLDNGAQIDPVEKGRCTAIHFAATQGATEIVKLMISSYSGSVDIVNTTDGCHETMLHRASLFDHHELADYLISVGADINKIDSEGRSPLILATASASWNIVNLLLSKGAQVDIKDNFGRNFLHLTVQQPYGLKNLRPEFMQMQQIKELVMDEDNDGCTPLHYACRQGGPGSVNNLLGFNVSIHSKSKDKKSPLHFAASYGRINTCQRLLQDISDTRLLNEGDLHGMTPLHLAAKNGHDKVVQLLLKKGALFLSDHNGWTALHHASMGGYTQTMKVILDTNLKCTDRLDEDGNTALHFAAREGHAKAVALLLSHNADIVLNKQQASFLHLALHNKRKEVVLTIIRSKRWDECLKIFSHNSPGNKCPITEMIEYLPECMKVLLDFCMLHSTEDKSCRDYYIEYNFKYLQCPLEFTKKTPTQDVIYEPLTALNAMVQNNRIELLNHPVCKEYLLMKWLAYGFRAHMMNLGSYCLGLIPMTILVVNIKPGMAFNSTGIINETSDHSEILDTTNSYLIKTCMILVFLSSIFGYCKEAGQIFQQKRNYFMDISNVLEWIIYTTGIIFVLPLFVEIPAHLQWQCGAIAVYFYWMNFLLYLQRFENCGIFIVMLEVILKTLLRSTVVFIFLLLAFGLSFYILLNLQDPFSSPLLSIIQTFSMMLGDINYRESFLEPYLRNELAHPVLSFAQLVSFTIFVPIVLMNLLIGLAVGDIAEVQKHASLKRIAMQVELHTSLEKKLPLWFLRKVDQKSTIVYPNKPRSGGMLFHIFCFLFCTGEIRQEIPNADKSLEMEILKQKYRLKDLTFLLEKQHELIKLIIQKMEIISETEDDDSHCSFQDRFKKEQMEQRNSRWNTVLRAVKAKTHHLEP
B2: W1103A hTRPA1: hTRPA1 with W1103 mutated to alanine (protein)
chain: B1 chain with W1103A
B3: hTRPA1^Δ1109–1119: hTRPA1 truncation lacking only the terminal 11 amino acids (protein)
chain: MKRSLRKMWRPGEKKEPQGVVYEDVPDDTEDFKESLKVVFEGSAYGLQNFNKQKKLKRCDDMDTFFLHYAAAEGQIELMEKITRDSSLEVLHEMDDYGNTPLHCAVEKNQIESVKFLLSRGANPNLRNFNMMAPLHIAVQGMNNEVMKVLLEHRTIDVNLEGENGNTAVIIACTTNNSEALQILLKKGAKPCKSNKWGCFPIHQAAFSGSKECMEIILRFGEEHGYSRQLHINFMNNGKATPLHLAVQNGDLEMIKMCLDNGAQIDPVEKGRCTAIHFAATQGATEIVKLMISSYSGSVDIVNTTDGCHETMLHRASLFDHHELADYLISVGADINKIDSEGRSPLILATASASWNIVNLLLSKGAQVDIKDNFGRNFLHLTVQQPYGLKNLRPEFMQMQQIKELVMDEDNDGCTPLHYACRQGGPGSVNNLLGFNVSIHSKSKDKKSPLHFAASYGRINTCQRLLQDISDTRLLNEGDLHGMTPLHLAAKNGHDKVVQLLLKKGALFLSDHNGWTALHHASMGGYTQTMKVILDTNLKCTDRLDEDGNTALHFAAREGHAKAVALLLSHNADIVLNKQQASFLHLALHNKRKEVVLTIIRSKRWDECLKIFSHNSPGNKCPITEMIEYLPECMKVLLDFCMLHSTEDKSCRDYYIEYNFKYLQCPLEFTKKTPTQDVIYEPLTALNAMVQNNRIELLNHPVCKEYLLMKWLAYGFRAHMMNLGSYCLGLIPMTILVVNIKPGMAFNSTGIINETSDHSEILDTTNSYLIKTCMILVFLSSIFGYCKEAGQIFQQKRNYFMDISNVLEWIIYTTGIIFVLPLFVEIPAHLQWQCGAIAVYFYWMNFLLYLQRFENCGIFIVMLEVILKTLLRSTVVFIFLLLAFGLSFYILLNLQDPFSSPLLSIIQTFSMMLGDINYRESFLEPYLRNELAHPVLSFAQLVSFTIFVPIVLMNLLIGLAVGDIAEVQKHASLKRIAMQVELHTSLEKKLPLWFLRKVDQKSTIVYPNKPRSGGMLFHIFCFLFCTGEIRQEIPNADKSLEMEILKQKYRLKDLTFLLEKQHELIKLIIQKMEIISETEDDDSHCSFQDRFKKEQMEQRNSRWNTVLR

Key:
[1] = molecular target: 3xFLAG-TurboID-CaM C-lobe (human); experiment: proximity labelling
V5-tagged WT CaM = experiment: Immunofluorescence co-localization with V5-WT CaM in Neuro2A cells; format: cell-based, human; details: for Co-localization with WT CaM (deconvolved IF images): resting Neuro2A cells, Airyscan
Procedure, shortened: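 Neuro2A cells were grown in DMEM with 10% FBS, transfected, then placed on poly-L-lysine coverslips for 16-20 h. Cells were fixed in 4% PFA, permeabilised with 0.1% Triton and blocked in 4% BSA. Staining used anti-V5 (1:500), Alexa488 anti-mouse (1:700) and Cy3 anti-FLAG (1:500), each for 45 min at RT. Airyscan images (63x oil) were deconvolved. Per-cell pixel-intensity Pearson's R used thresholds from mono-stained samples. Mean ± SD; two-tailed t-test.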

[2] = test system: hTRPA1 expressed in Xenopus laevis oocytes; experiment: Two-electrode voltage clamp, Ca2+ potentiation and desensitization; format: cell-based, human; details: for Potentiation by extracellular Ca2+ / Slowing of desensitization versus WT hTRPA1, intracellular Ca2+ chelated / Slowing of potentiation versus WT hTRPA1 / Slowing of desensitization versus WT hTRPA1: 1.8 mM Ca2+; for Potentiation by extracellular Ca2+: comparable peak current amplitudes; for Desensitization time constant / Potentiation time constant: 1.8 mM extracellular Ca2+, n=10 oocytes; for Residual activity after extracellular Ca2+ (of initial activity): 5 minutes after 1.8 mM extracellular Ca2+; for Residual activity after extracellular Ca2+ (of initial activity) / Slowing of desensitization versus WT hTRPA1: n=10 or 12 oocytes; for Slowing of desensitization versus WT hTRPA1, intracellular Ca2+ chelated: 500 µM EGTA-AM 20 min
CaM (Calmodulin-agarose) = experiment: CaM-agarose pulldown of TRPA1 constructs; format: binding; details: for CaM binding at basal Ca2+ concentration: n=3 independent experiments
Procedure, shortened: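 HEK293T cells were transfected with tagged TRPA1 constructs and lysed after 16-24 h in Tris pH 8.0 buffer containing 5 mM DDM and 500 µM EGTA. Free Ca²⁺ was set with CaCl₂, calculated from EGTA constants. 100 µg lysate was incubated with CaM-agarose for 1 h at 4 °C, washed, then eluted with 5 mM EGTA. Detection was by anti-FLAG or anti-MBP immunoblot, with tubulin input control. Enrichment is relative to the maximum within each replicate.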

TurboID-CaM C-lobe = experiment: Proximity biotinylation in HEK293T cells; format: cell-based, human; details: 50 µM biotin 15 min, basal Ca2+; n=4
Procedure, shortened: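 HEK293T cells co-expressed 3xFLAG-TurboID or 3xFLAG-TurboID-CaM C-lobe with 3xFLAG-hTRPA1 variants. About 48 h post-transfection, 50 uM biotin was added to the culture medium. After 15 min, cells were lysed and proteins captured on anti-FLAG resin (1 h, 4 °C), then eluted with 125 µg/ml 3xFLAG peptide. Biotinylated proteins were detected with HRP-streptavidin (1:50,000).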

[3] = test system: hTRPA1 expressed in Xenopus laevis oocytes; format: cell-based, human; details: for AITC sensitivity versus WT hTRPA1: Ca2+-free; for Gating kinetics and peak current amplitudes: absence of Ca2+, activation and closing at +80 mV, n=8
[4] = test system: hTRPA1 channel activity in HEK293T cells; experiment: Ratiometric Ca2+ imaging of TRPA1 variant activity; format: cell-based, human; details: baseline, 10 µM or 100 µM AITC; n=4
Procedure, shortened: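 HEK293T cells (DMEM, 10% calf serum) were transiently transfected. At 16-24 h they were replated on poly-L-lysine glass, with parallel anti-FLAG immunoblot to check expression. One hour later cells were loaded with 10 µg/mL Fura-2 AM and 0.025% Pluronic F-127 in Ringer's for 1 h at RT. […] At least 90 cells per condition per experiment were analysed, with untransfected background subtracted. Mean ± SEM; two-tailed t-test.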

CaM binding at basal Ca2+ concentration (CaM (Calmodulin-agarose))	Molecule	Co-localization with WT CaM (deconvolved IF images) (V5-tagged WT CaM)	Potentiation by extracellular Ca2+ ([2]; 250 µM AITC)	Residual activity after extracellular Ca2+ (of initial activity) [2]	Increase in translocated charge versus WT hTRPA1 ([2]; +80 mV)	Slowing of potentiation versus WT hTRPA1 ([2]; +80 mV)	Slowing of desensitization versus WT hTRPA1 ([2]; +80 mV)	Increase in translocated charge versus WT hTRPA1 ([2]; −80 mV)	Slowing of potentiation versus WT hTRPA1 ([2]; −80 mV)	Slowing of desensitization versus WT hTRPA1 ([2]; −80 mV)	AITC sensitivity versus WT hTRPA1 [3]	Gating kinetics and peak current amplitudes [3]	TRPA1 biotinylation with TurboID-CaM C-lobe (TurboID-CaM C-lobe)	also measured
	3xFLAG-WT hTRPA1 (wild type human TRPA1) (from UniProt O75762 1-1119) (natural protein)													percent increase in biotinylation with TurboID-CaM C-lobe against free TurboID [1]: 40%
	B1	pronounced co-localization	rapid potentiation											Desensitization with 10 mM versus 1.8 mM extracellular Ca2+ ([2]; 250 µM AITC, 125 µM niflumic acid, n=9): desensitize faster; Desensitization time constant ([2]; +80 mV, 250 µM AITC): 12.5 s; Potentiation time constant ([2]; +80 mV, 250 µM AITC): 2.2 s; Desensitization after extracellular Ca2+ addition ([2]; within 25 seconds of 1.8 mM Ca2+): nearly complete desensitization; Desensitization time constant ([2]; −80 mV, 250 µM AITC): 11.9 s; Potentiation time constant ([2]; −80 mV, 250 µM AITC): 2.7 s; CaM binding (CaM-agarose enrichment) (CaM (Calmodulin-agarose); 0.1 µM Ca2+ (resting cytosolic), HEK293T lysate, immunoblot, n=11): robust interaction; CaM binding (CaM-agarose enrichment) (CaM (Calmodulin-agarose); absence of Ca2+ (0 µM), HEK293T lysate, immunoblot): failed to bind CaM; CaM binding (CaM-agarose enrichment) (CaM (Calmodulin-agarose); intermediate (500 µM) and extracellular (2 mM) Ca2+, n=11): stepwise decrease in binding; Increase in TRPA1 biotinylation with TurboID-CaM C-lobe versus TurboID (TurboID-CaM C-lobe): approximately 40%
completely ablated CaM binding	B2		rapid potentiation	10–20%	10 fold	~ 1.8 fold	20 fold	20 fold	~ 3 fold	15 fold	slightly reduced AITC sensitivities	not significantly different from WT hTRPA1	loss in biotinylation	Faster desensitization rate with 10 mM than with 1.8 mM extracellular Ca2+ ([2]; 250 µM AITC, 125 µM niflumic acid, n=10 or 11): approximately 3 fold; Slower desensitization than WT hTRPA1 with 1.8 mM Ca2+ ([2]; 250 µM AITC, 10 mM extracellular Ca2+, 125 µM niflumic acid): approximately 4 fold; Desensitization profile with buffered intracellular Ca2+ ([2]; 500 µM EGTA-AM 20 min pre-incubation): delayed desensitization profile compared to WT hTRPA1 channels and a faster desensitization profile than W1103A hTRPA1 channels without intracellular Ca^2+ buffering; Potentiation kinetics versus WT hTRPA1, buffered intracellular Ca2+ ([2]; 500 µM EGTA-AM, n=8): did not exhibit a significant change to potentiation kinetics; Slowing of desensitization versus WT hTRPA1, intracellular Ca2+ chelated ([2]; +80 mV, n=8): 10.5 fold; Slowing of desensitization versus WT hTRPA1, intracellular Ca2+ chelated ([2]; −80 mV, n=8): 10.7 fold
failed to bind CaM	B3	greatly reduced co-localization	rapid potentiation	20–30%	5 fold	~ 1.8 fold	16 fold	large, albeit nonsignificant increase	~ 3 fold	10 fold	slightly reduced AITC sensitivities	not significantly different from WT hTRPA1	reduced biotinylation	Pearson's correlation coefficient (R) of CaM:TRPA1 co-localization (V5-tagged WT CaM; Δ1109–1119 compared to WT, n=41 or 40 cells, ***p=0.0002): significant reduction in the CaM:TRPA1 co-localization; Basal and agonist-evoked channel activity compared to WT hTRPA1 [4]: increased basal and agonist-evoked activity
